Reference: ChEMBL document CHEMBL1124479, “N-[(arylmethoxy)phenyl] and N-[(arylmethoxy)naphthyl] sulfonamides: potent orally active leukotriene D4 antagonists of novel structure” (J Med Chem, 1989)
Calls of active or inactive are those of the source. No cut-off for these calls is given here.

Legend:
Cavia porcellus [1] = assay: Inhibition of ovalbumin-induced bronchoconstriction when compound was administered intraduodenally at a dose of 25 mg/kg in guinea pig; type: functional; conditions: route intraduodenal
How it was run: (§1)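 Single-dose screen in guinea pigs, with n animals per group. Significance versus control used a two-tailed Student's t test (p < 0.05), or one-way ANOVA with contrasts based on each treatment's difference from its own control mean.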

Cavia porcellus [2] = assay: Inhibition of ovalbumin-induced bronchoconstriction when compound was administered perorally at a dose of 25 mg/kg in guinea pig; type: functional; conditions: route oral; how it was run: as §1
Cavia porcellus [3] = assay: Inhibition of Leukotriene D4 induced bronchoconstriction when compound was administered perorally at a dose of 25 mg/kg in guinea pig; type: functional; conditions: route oral; how it was run: as §1
[4] = target: T1, Polyunsaturated fatty acid 5-lipoxygenase (Rattus norvegicus, UniProt P12527); assay: Inhibitory concentration to inhibit 5-lipoxygenase in the rat
T1 sequence (P12527 whole entry): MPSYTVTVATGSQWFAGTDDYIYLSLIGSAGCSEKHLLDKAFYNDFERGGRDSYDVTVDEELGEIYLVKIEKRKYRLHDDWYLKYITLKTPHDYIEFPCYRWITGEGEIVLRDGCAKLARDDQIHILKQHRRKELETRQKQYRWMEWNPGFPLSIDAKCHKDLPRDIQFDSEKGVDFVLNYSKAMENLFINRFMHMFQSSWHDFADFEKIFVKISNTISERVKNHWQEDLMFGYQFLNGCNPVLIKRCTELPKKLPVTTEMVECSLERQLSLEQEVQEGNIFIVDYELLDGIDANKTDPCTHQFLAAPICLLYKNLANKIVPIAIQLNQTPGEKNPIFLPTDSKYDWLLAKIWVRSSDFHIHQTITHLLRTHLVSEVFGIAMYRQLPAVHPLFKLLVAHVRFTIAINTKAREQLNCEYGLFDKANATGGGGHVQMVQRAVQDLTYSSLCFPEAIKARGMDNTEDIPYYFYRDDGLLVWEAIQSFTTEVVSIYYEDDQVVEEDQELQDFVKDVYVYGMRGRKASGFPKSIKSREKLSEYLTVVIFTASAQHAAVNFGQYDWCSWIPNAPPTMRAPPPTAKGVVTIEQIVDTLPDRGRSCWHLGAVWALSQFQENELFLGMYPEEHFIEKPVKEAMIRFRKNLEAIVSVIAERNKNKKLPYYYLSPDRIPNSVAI
How it was run: (§2)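 Rat PMN assay, measuring 5-lipoxygenase and cyclooxygenase activity. IC50 values are in μM.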

Cavia porcellus [5] = assay: Inhibitory dose of the intragastrically administered compound (120 min before giving agonist) that produced a 50% inhibition of leukotriene D4 induced bronchoconstriction in guinea pigs; type: functional; conditions: po, read-out: ID50 (the source's name)
How it was run: (§3)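 Guinea pigs, awake, dosed intragastrically 120 min before agonist challenge (95 min before anesthetic). The LTD4 challenge was given intravenously; ovalbumin served as antigen. ID50 is the dose giving 50% inhibition of LTD4- or ovalbumin-induced bronchoconstriction.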

Cavia porcellus [6] = assay: Relative inhibitor potency of the intraduodenally administered compound with Wy-48,252 against lovalbumininduced bronchoconstriction in guinea pigs; type: functional
Cavia porcellus [7] = assay: Relative inhibitor potency of the intragastrically administered compound with Wy-48,252 against ovalbumin induced bronchoconstriction in guinea pigs; type: functional
How it was run: (§4)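 Intragastric dosing of awake guinea pigs 120 min before agonist (95 min before anesthetic), with LTD4 or ovalbumin challenge.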

Cavia porcellus [8] = assay: Inhibition of Leukotriene D4 induced bronchoconstriction in guinea pig by 50 mg/kg i.d.; conditions: at 50 mg/kg
[9] = Disassociation constant was determined; type: ADME
How it was run: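 Isolated guinea pig trachea, pretreated with indomethacin and L-cysteine, contracted with LTD4. Antagonism was expressed as a pKB value.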

Mus musculus [10] = assay: Percent inhibition of TPA-induced inflammation at 1 mg/ear in the mouse ear edema; type: functional
Cavia porcellus [11] = assay: Inhibitory dose of the intraduodenally administered compound (10 min before giving agonist)that produced a 50% inhibition of ovalbumin induced bronchoconstriction in guinea pigs; type: functional; conditions: intraduodenal, read-out: ID50 (the source's name)
How it was run: (§5)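 Guinea pigs, intraduodenal dosing, with LTD4 or ovalbumin challenge. ID50 is the dose of antagonist giving 50% inhibition of the induced bronchoconstriction.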

Rattus norvegicus [12] = assay: Percent inhibition of compound (50 mg/kg) in the rat carrageenan paw edema assay; type: functional
How it was run: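 Rat carrageenan paw edema, with compound given intragastrically. Read-out is percent inhibition of edema.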

Cavia porcellus [13] = assay: Relative inhibitor potency of the intraduodenally administered compound with Wy-48,252 against leukotrien D4 induced bronchoconstriction in guinea pigs; type: functional
Cavia porcellus [14] = assay: Inhibitory dose of intraduodenally administered compound (10 min before giving agonist) that produced a 50% inhibition of leukotriene D4 induced bronchoconstriction in guinea pig; type: functional; conditions: intraduodenal, read-out: ID50 (the source's name); how it was run: as §5
Cavia porcellus [15] = assay: Inhibitory dose of the intragastrically administered compound (120 min before giving agonist) that produced a 50% inhibition of ovalbumin induced bronchoconstriction in guinea pigs; type: functional; conditions: po, read-out: ID50 (the source's name); how it was run: as §3
Cavia porcellus [16] = assay: Relative inhibitor potency of the intragastrically administered compound with Wy-48,252 against leukotriene D4 induced bronchoconstriction in guinea pigs; type: functional; how it was run: as §4
Cavia porcellus [17] = assay: Inhibition of ovalbumin-induced bronchoconstriction when compound was administered intraduodenally at a dose of 50 mg/kg in guinea pig; type: functional; conditions: route intraduodenal; how it was run: as §1
Cavia porcellus [18] = assay: Inhibition of ovalbumin-induced bronchoconstriction when compound was administered perorally at a dose of 50 mg/kg in guinea pig; type: functional; conditions: route oral; how it was run: as §1
Cyclooxygenase = target: T2, Cyclooxygenase (Rattus norvegicus, UniProt P35355+Q63921); assay: Inhibitory concentration to inhibit Prostaglandin G/H synthase in the rat; type: protein assay; how it was run: as §2
T2 sequence (P35355 whole entry): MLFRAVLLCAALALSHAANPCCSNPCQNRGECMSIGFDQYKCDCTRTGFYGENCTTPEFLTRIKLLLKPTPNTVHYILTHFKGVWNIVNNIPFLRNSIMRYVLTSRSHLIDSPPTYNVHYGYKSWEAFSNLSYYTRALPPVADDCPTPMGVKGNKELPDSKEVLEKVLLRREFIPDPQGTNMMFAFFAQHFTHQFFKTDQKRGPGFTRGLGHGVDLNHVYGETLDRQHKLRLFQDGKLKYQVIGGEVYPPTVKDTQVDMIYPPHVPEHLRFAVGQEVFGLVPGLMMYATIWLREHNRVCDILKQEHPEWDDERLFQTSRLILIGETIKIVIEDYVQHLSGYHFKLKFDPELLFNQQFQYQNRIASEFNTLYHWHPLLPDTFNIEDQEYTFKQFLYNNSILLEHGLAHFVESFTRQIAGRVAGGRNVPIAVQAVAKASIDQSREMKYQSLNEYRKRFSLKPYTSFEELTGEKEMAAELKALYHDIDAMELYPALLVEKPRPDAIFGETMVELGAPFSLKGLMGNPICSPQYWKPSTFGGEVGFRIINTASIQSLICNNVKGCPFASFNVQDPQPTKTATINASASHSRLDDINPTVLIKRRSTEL
T2 sequence (Q63921 whole entry): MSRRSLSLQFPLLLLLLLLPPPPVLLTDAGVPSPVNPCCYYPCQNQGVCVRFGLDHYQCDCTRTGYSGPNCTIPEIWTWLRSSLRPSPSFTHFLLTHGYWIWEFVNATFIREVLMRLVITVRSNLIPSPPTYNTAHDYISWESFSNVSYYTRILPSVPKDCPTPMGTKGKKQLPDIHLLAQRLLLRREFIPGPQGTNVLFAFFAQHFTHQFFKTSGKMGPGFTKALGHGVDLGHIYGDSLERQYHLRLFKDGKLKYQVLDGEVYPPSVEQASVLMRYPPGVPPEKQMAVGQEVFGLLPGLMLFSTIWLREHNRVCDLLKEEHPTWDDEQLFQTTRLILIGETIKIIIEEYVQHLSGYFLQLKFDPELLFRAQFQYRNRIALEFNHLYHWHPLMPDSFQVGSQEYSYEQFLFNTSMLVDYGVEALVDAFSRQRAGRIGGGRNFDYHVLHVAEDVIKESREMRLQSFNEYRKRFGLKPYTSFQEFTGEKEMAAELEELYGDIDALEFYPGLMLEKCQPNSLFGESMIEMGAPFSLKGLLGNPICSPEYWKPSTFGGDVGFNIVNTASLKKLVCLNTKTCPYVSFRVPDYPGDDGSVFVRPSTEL

Cavia porcellus [19] = assay: Inhibitory dose of the intraduodenally administered compound (10 min before giving agonist) that produced a 50% inhibition of ovalbumin induced bronchoconstriction in guinea pigs; type: functional; conditions: intraduodenal, read-out: ID50 (the source's name); how it was run: as §5
Cavia porcellus [20] = assay: Relative inhibitor potency of the intraduodenally administered compound with Wy-48,252 against ovalbumin induced bronchoconstriction in guinea pigs; type: functional
Cavia porcellus [21] = assay: Inhibitory dose of the intraduodenally administered compound (10 min before giving agonist) that produced a 50% inhibition of leukotriene D4 induced bronchoconstriction in guinea pigs; type: functional; conditions: intraduodenal, read-out: ID50 (the source's name); how it was run: as §5
[22] = Dissociation constant was determined; type: physicochemical
How it was run: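 Isolated guinea pig trachea pretreated with indomethacin and L-cysteine, then contracted with LTD4. Antagonism of the LTD4-induced contraction was expressed as a pKB value.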

Mus musculus [23] = assay: Compound was administered intragastrically and tested in a mouse ear edema assay; Inactive; type: functional, organism-based
Cavia porcellus [24] = species: Cavia porcellus; assay: Activity against leukotriene C4-induced contraction of guinea pig trachea, in the presence of glutathione
Cavia porcellus [25] = assay: Inhibition of ovalbumin-induced bronchoconstriction when compound was administered intraduodenally at a dose of 10 mg/kg in guinea pig; type: functional; conditions: route intraduodenal; how it was run: as §1
[26] = Binding studies using tritium-labelled leukotriene D4; set-up: species or system Cavia porcellus
Rattus norvegicus [27] = assay: Compound at 100 mg/kg was administered intragastrically and tested in a rat carrageenan paw edema assay; type: functional; conditions: po, route intragastric

IC50 [4] | IC50 (Cyclooxygenase) | SMILES | inhibition in vivo at 25 mg/kg (Cavia porcellus [2]) | inhibition in vivo at 25 mg/kg (Cavia porcellus [3]) | ED50 (Cavia porcellus [5]) | Relative inhibitor potency (Cavia porcellus [7]) | Relative inhibitor potency (Cavia porcellus [13]) | ED50 (Cavia porcellus [15]) | Relative inhibitor potency (Cavia porcellus [16]) | ED50 (Cavia porcellus [19]) | ED50 (Cavia porcellus [21]) | further results
– | – | O=S(=O)(Nc1cccc(OCc2ncc3ccccc3n2)c1)C(F)(F)F | 23% | 97% | – | – | – | – | – | – | – | inhibition in vivo at 25 mg/kg (Cavia porcellus [1]): 78%
230 nM | 11.9 µM | O=S(=O)(Nc1ccc2ccc(OCc3ccc4ccccc4n3)cc2c1)C(F)(F)F | – | – | 0.25 mg/kg | 6 | 4 | 6.1 mg/kg | 128 | – | – | Relative inhibitor potency (Cavia porcellus [6]): 41; inhibition (Cavia porcellus [8]): 99%; pKB [9]: 7.04; Inhibition (Mus musculus [10]): 34%; ED50 (Cavia porcellus [11]): 0.46 mg/kg; Inhibition (Rattus norvegicus [12]): 63%; ED50 (Cavia porcellus [14]): 1.4 mg/kg; inhibition in vivo at 50 mg/kg (Cavia porcellus [17]): 86%; inhibition in vivo at 50 mg/kg (Cavia porcellus [18]): 83%
– | – | CCCc1c(OCCCCc2nnn[nH]2)ccc(C(C)=O)c1O [TOMELUKAST] | – | – | 32 mg/kg | 1 | 1 | 38 mg/kg | 1 | 19 mg/kg | 6 mg/kg | Relative inhibitor potency (Cavia porcellus [20]): 1
4600 nM | 3.3 µM | O=S(=O)(Nc1cccc(OCc2ccc3ccccc3n2)c1)C(F)(F)F [RITOLUKAST] | 69% | 100% | 0.1 mg/kg | – | – | 0.6 mg/kg | – | 3 mg/kg | 0.3 mg/kg | pKB [22]: 7.7; inhibition (Mus musculus [23]): inactive; Dose (Cavia porcellus [24]): 30 µM; inhibition in vivo at 10 mg/kg (Cavia porcellus [25]): 73%; Kd [26]: 35 nM; inhibition in vivo at 100 mg/kg (Rattus norvegicus [27]): 20%
